Data from ChEMBL document CHEMBL4725404, “Design, synthesis and biological evaluation of 4-aryl-5-aminoalkyl-thiazole-2-amines derivatives as ROCK II inhibitors” (Bioorg Med Chem, 2020).

Experiments:
[1] = target: T1, Rho-associated protein kinase 2 (Homo sapiens, UniProt O75116); experiment: Inhibition of ROCK2 (unknown origin) using C-terminus recombinant MBS (654-880 residues) as substrate at 10 uM incubated for 30 mins in presence of ATP by ELISA relative to control
How it was run: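 ROCK II activity ELISA kit; compounds screened at 10 µM for percent inhibition. Kinase reaction incubated at 30 °C for 30 min, then washed. Horseradish peroxidase-conjugated anti-AF20 antibody added for 30 min at room temperature. TMB substrate developed and absorbance read at 450 nm. Inhibition rate derived from OD450.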
Target sequence in this assay (O75116 whole entry, looked up, the tested form may be a part): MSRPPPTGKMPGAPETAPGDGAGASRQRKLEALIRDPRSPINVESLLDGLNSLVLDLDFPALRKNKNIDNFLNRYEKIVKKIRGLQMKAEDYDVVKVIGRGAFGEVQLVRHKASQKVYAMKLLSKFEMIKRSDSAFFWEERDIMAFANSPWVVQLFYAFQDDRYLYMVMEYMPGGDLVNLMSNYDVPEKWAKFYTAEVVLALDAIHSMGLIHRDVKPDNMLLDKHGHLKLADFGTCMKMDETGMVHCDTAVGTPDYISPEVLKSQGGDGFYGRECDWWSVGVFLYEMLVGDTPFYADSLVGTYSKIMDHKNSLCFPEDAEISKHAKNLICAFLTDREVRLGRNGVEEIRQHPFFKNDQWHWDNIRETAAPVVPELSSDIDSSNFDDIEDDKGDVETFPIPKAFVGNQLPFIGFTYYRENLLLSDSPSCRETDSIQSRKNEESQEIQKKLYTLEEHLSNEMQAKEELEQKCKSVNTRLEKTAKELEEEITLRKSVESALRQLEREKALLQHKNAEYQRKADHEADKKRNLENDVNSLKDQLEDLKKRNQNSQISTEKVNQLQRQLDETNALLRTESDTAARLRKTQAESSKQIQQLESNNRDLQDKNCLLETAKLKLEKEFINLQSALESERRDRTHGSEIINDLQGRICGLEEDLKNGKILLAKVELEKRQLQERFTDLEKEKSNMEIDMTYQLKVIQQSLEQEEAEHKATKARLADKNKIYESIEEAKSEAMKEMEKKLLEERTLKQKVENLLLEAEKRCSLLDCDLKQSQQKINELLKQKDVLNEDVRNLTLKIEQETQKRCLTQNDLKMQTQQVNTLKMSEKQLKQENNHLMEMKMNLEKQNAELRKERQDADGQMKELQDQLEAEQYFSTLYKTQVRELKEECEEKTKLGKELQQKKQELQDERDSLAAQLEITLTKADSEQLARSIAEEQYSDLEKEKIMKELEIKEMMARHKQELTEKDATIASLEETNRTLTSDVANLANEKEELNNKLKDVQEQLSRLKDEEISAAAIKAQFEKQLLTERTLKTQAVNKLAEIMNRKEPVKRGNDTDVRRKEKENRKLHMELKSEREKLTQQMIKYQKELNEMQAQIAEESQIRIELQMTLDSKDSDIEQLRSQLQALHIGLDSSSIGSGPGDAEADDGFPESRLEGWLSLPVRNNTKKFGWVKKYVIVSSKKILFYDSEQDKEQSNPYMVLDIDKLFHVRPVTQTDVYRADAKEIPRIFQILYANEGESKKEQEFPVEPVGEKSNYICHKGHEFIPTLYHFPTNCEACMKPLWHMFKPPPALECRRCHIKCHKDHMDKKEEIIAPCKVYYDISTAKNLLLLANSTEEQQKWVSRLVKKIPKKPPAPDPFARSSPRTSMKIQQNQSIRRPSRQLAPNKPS

[2] = target: T1, Rho-associated protein kinase 2; experiment: Inhibition of ROCK2 (unknown origin) using C-terminus recombinant MBS (654-880 residues) as substrate incubated for 30 mins in presence of ATP by ELISA
How it was run: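 Compounds with significant single-point inhibition were run in full concentration–response in the ROCK II ELISA kit. Kinase step at 30 °C for 30 min, then wash. Anti-AF20 HRP antibody applied for 30 min at room temperature, followed by TMB colour development read at OD 450 nm. IC50 calculated by nonlinear regression of inhibition rates.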
Target sequence in this assay (O75116 whole entry, the tested form may be a part): as the sequence (O75116 whole entry, looked up, the tested form may be a part) above

| Compound | inhibition [1] | IC50 [2] |
| --- | --- | --- |
| CC(C)N(C)c1sc(NC(=O)c2ccncc2)nc1-c1ccncc1 | 32.1% | – |
| O=C(Nc1nc(-c2cccnc2)c(CN2CCCCC2)s1)c1cccnc1 | 28.5% | – |
| CN(C)CCc1sc(NC(=O)C2COc3ccccc3O2)nc1-c1ccncc1 (stereo not drawn) | 78.5% | 90 nM |
| CN(C)Cc1sc(NC(=O)C2COc3ccccc3O2)nc1-c1cccnc1 (stereo not drawn) | 58.1% | 4960 nM |
| O=C(Nc1nc(-c2ccncc2)c(N2CCOCC2)s1)C1COc2ccccc2O1 (stereo not drawn) | 76.3% | 130 nM |
| O=C(Nc1nc(-c2cccnc2)c(CN2CCCC2)s1)C1COc2ccccc2O1 (stereo not drawn) | 61.3% | – |
| CN(C)Cc1sc(NC(=O)c2cccnc2)nc1-c1cccnc1 | 33.9% | – |
| CN(C)C(=O)Cc1sc(NC(=O)C2COc3ccccc3O2)nc1-c1ccncc1 (stereo not drawn) | 56.9% | 8830 nM |
| CC(C)N(C)Cc1sc(NC(=O)c2cccnc2)nc1-c1cccnc1 | 38.1% | – |
| O=C(Nc1nc(-c2cccnc2)c(CN2CCOCC2)s1)C1COc2ccccc2O1 (stereo not drawn) | 63.8% | 1730 nM |
| CN1CCN(Cc2sc(NC(=O)c3cccnc3)nc2-c2cccnc2)CC1 | 32.1% | – |
| CN(C)Cc1sc(NC(=O)c2ccncc2)nc1-c1cccnc1 | 35.3% | – |
| O=C(Nc1nc(-c2ccncc2)cs1)C1COc2ccccc2O1 (stereo not drawn) | 91.3% | – |

Second part, the molecule after the results:

| inhibition [1] | IC50 [2] | Compound |
| --- | --- | --- |
| 58.1% | – | O=C(Nc1nc(-c2ccncc2)c(CN2CCOCC2)s1)c1ccncc1 |
| 48.2% | – | O=C(Nc1nc(-c2ccncc2)c(CN2CCCCC2)s1)c1ccncc1 |
| 34.3% | – | CN1CCN(c2sc(NC(=O)c3ccncc3)nc2-c2ccncc2)CC1 |
| 52.2% | – | O=C(Nc1nc(-c2ccncc2)c(CN2CCOCC2)s1)c1cccnc1 |
| 41.1% | – | O=C(Nc1nc(-c2cccnc2)c(CN2CCOCC2)s1)c1cccnc1 |
| 47.6% | – | O=C(Nc1nc(-c2ccncc2)c(CN2CCCC2)s1)c1ccncc1 |
| 48.8% | – | CN(C)CCc1sc(NC(=O)c2ccncc2)nc1-c1ccncc1 |
| 38.1% | – | CN(C)C(=O)Cc1sc(NC(=O)c2ccncc2)nc1-c1ccncc1 |
| 51.1% | – | O=C(Nc1nc(-c2cccnc2)c(CN2CCOCC2)s1)c1ccncc1 |
| 87.4% | – | O=C(Nc1nc(-c2ccncc2)c(CN2CCOCC2)s1)C1COc2ccccc2O1 (stereo not drawn) |
